Measurements published in ChEMBL document CHEMBL1156486, “Discovery and characterization of a novel inhibitor of matrix metalloprotease-13 that reduces cartilage damage in vivo without joint fibroplasia side effects” (J Biol Chem, 2007).
≈ marks a conversion by molar mass, not a printed value. Calls of active or inactive are those of the source. The rule behind the calls is not given here.

Experiments:
[1] = biological target: Collagenase 3 (Homo sapiens, UniProt P45452)
[2] = biological target: Macrophage metalloelastase (Homo sapiens, UniProt P39900); assay: Inhibition of MMP12 catalytic domain
Macrophage metalloelastase, sequence (P39900 whole entry, the tested form may be a part): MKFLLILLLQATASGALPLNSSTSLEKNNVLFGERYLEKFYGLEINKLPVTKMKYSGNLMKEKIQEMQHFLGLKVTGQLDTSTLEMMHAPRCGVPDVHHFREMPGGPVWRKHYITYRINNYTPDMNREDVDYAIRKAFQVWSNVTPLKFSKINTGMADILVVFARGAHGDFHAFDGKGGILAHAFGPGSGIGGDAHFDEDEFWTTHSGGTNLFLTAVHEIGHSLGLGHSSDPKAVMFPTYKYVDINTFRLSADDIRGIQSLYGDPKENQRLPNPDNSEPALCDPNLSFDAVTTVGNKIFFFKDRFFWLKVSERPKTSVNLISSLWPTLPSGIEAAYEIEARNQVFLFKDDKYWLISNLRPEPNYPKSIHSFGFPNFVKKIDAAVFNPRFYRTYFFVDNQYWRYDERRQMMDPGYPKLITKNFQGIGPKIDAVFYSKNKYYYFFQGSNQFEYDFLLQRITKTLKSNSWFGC
In short: (§1)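 Buffer: 50 mM Hepes pH 7.0, 10 mM CaCl2, 1 mM DTNB, 0.005% Brij 35, 1% final DMSO. […] Initial rate read as A412 increase at 25 °C. At least triplicate inhibitor titrations. % of control activity fit to a sloped IC50 equation.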

[3] = biological target: Stromelysin-1 (Homo sapiens, UniProt P08254); assay: Inhibition of MMP3 catalytic domain
Stromelysin-1, sequence (P08254 whole entry, the tested form may be a part): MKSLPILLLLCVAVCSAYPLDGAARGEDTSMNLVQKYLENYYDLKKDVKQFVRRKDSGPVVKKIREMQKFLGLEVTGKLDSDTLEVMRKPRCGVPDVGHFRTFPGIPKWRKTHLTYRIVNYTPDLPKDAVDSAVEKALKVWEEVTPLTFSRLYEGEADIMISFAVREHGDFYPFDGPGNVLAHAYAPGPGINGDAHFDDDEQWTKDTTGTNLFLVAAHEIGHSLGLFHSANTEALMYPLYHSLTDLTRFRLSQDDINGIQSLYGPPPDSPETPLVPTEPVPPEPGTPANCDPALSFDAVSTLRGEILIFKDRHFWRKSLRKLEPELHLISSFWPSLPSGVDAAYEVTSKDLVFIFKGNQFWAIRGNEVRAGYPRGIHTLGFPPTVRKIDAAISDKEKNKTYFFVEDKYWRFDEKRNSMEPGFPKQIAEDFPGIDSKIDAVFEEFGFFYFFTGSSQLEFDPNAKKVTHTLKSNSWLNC
In short: as §1

[4] = biological target: T1, Matrix metalloproteinase-17 (Homo sapiens, UniProt Q9ULZ9); assay: Inhibition of MMP17 catalytic domain
T1 sequence (Q9ULZ9 whole entry): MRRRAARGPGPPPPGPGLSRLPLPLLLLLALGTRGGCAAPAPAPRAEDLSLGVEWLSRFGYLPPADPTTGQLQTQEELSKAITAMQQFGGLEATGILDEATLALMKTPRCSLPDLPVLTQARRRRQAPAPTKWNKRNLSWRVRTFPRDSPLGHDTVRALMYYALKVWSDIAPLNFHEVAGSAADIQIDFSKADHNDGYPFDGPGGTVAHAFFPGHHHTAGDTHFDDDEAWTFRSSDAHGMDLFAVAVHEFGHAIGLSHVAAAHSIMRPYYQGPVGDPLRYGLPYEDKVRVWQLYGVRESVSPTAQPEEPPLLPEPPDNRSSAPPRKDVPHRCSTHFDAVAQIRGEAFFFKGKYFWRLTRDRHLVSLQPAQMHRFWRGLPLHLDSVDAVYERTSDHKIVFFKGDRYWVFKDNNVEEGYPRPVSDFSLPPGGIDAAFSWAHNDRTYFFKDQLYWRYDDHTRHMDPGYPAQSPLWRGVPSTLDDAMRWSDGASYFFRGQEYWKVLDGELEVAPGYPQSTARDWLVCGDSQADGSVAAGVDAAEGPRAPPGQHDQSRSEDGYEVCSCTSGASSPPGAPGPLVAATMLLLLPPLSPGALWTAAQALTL
In short: as §1

[5] = biological target: T2, Matrilysin (Homo sapiens, UniProt P09237); assay: Inhibition of MMP7
T2 sequence (P09237 whole entry): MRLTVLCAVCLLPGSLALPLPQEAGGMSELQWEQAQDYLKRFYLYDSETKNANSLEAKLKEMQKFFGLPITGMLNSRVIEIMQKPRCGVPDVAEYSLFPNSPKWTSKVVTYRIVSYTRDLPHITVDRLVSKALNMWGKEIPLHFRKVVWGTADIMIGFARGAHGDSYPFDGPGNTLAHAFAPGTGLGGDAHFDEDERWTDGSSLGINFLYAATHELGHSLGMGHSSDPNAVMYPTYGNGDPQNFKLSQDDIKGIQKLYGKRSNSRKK
In short: as §1

[6] = biological target: Matrix metalloproteinase-14 (Homo sapiens, UniProt P50281); assay: Inhibition of MMP14 catalytic domain
In short: as §1

[7] = tested on: O=C(OCc1ccccc1)c1cn2c(=O)n(Cc3ccccc3)c(=O)cc2s1; settings: Homo sapiens
[8] = AUC (0 to 24 hrs) in New Zealand white rabbit osteoarthritis model at 30 mg/kg, po twice daily after 5 weeks; format: ADME, organism-based, Oryctolagus cuniculus; parameters: time < 24 hr, dose 30 mg/kg, route oral; settings: in vivo
[9] = tested on: Oryctolagus cuniculus; assay: Inhibition of cartilage damage in New Zealand white rabbit osteoarthritis model assessed as reduction of cartilage lesion on tibial plateau at 30 mg/kg, po twice daily after 5 weeks relative to control; format: functional; parameters: scale not given: the % may be the effect or the level left
In short: (§2)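 Oral dosing 30 mg/kg or vehicle twice daily from day 1 post-op for 5 weeks. Joints removed, stained with India ink; two-dimensional lesion areas on tibial plateaus and femoral condyles measured; means ± S.E., compared to vehicle.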

[10] = tested on: Rattus norvegicus; assay: Toxicity in Sprague-Dawley rat model of musculoskeletal syndrome side effect assessed as induction of joint fibroplasia at 2000 mg/kg/day, po after 14 days; format: organism-based; parameters: route oral; settings: in vivo, 336 h
In short: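 Sprague-Dawley rats (6/sex) given vehicle or 2000 mg/kg/day orally for 14 days; a non-selective hydroxamate MMP inhibitor at 2000 mg/kg/day as positive control. Calcaneon tendon and femorotibial, tibiotarsal, humeroradial joints taken bilaterally; femorotibial joints formalin-fixed, decalcified, H&E-stained, examined by light microscopy for fibroplasia.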

[11] = biological target: Neutrophil collagenase (Homo sapiens, UniProt P22894); assay: Inhibition of MMP8 catalytic domain
Neutrophil collagenase, sequence (P22894 whole entry, the tested form may be a part): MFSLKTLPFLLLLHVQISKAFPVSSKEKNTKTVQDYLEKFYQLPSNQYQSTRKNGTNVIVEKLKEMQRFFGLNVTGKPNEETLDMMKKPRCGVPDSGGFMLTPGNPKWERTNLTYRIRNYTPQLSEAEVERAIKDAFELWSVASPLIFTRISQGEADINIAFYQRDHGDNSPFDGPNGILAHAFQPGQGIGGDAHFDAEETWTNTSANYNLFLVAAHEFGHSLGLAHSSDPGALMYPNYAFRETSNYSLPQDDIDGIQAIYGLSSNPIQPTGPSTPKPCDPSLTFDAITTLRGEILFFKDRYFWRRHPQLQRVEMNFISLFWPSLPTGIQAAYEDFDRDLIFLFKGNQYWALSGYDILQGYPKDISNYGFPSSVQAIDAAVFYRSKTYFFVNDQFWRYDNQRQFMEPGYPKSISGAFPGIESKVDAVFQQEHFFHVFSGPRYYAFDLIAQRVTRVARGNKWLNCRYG

[12] = Drug level in Sprague-Dawley rat model of musculoskeletal syndrome side effect at 2000 mg/kg/day, po after 14 days; format: ADME, organism-based; parameters: route oral; settings: in vivo
[13] = biological target: 72 kDa type IV collagenase (Homo sapiens, UniProt P08253); assay: Inhibition of MMP2
72 kDa type IV collagenase, sequence (P08253 whole entry): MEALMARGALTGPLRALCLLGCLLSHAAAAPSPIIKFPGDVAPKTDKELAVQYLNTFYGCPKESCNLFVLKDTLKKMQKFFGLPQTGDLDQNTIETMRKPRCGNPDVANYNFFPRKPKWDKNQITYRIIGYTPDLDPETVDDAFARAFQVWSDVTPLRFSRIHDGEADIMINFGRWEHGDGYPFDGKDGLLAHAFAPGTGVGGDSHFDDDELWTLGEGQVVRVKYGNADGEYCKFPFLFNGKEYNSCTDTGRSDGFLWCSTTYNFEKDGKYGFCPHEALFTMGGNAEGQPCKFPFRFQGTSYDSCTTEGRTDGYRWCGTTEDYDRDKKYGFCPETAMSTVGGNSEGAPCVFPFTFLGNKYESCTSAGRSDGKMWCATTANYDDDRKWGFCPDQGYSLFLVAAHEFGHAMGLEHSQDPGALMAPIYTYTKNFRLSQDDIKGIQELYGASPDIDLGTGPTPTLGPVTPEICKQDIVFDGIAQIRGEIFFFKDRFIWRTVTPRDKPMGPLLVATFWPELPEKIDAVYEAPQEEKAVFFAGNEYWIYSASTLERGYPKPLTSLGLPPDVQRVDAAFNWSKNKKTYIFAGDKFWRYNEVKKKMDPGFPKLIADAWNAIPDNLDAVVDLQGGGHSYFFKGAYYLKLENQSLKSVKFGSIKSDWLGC

[14] = AUC (0 to 24 hrs) in Sprague-Dawley rat model of musculoskeletal syndrome side effect at 2000 mg/kg/day, po after 14 days; format: ADME, organism-based; parameters: time < 24 hr, dose 2000 mg/kg/day, route oral; settings: in vivo
[15] = Solubility in phosphate buffer at pH 6; format: physicochemical
[16] = tested on: Rattus norvegicus; assay: Inhibition of human MMP13-induced type 2 collagen degradation in rat cartilage damage model assessed as type2 collagen neoepitope biomarker level at 0.1 mg/kg, po by enzyme-linked immunosorbent assay; format: functional, organism-based; parameters: dose 0.1 mg/kg
In short: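 Rats (12 per group) dosed orally with vehicle or various doses; 3 h later knees injected intra-articularly with 12 µg activated full-length human MMP13. Sacrifice 2 h after injection; synovial space lavaged twice with 80 µl saline. Type II collagen neoepitope in lavage quantified by ELISA.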

[17] = biological target: T3, A disintegrin and metalloproteinase with thrombospondin motifs 4 (Homo sapiens, UniProt O75173); assay: Inhibition of human ADAMTS4 assessed as cleavage of aggrecan substrate
T3 sequence (O75173 whole entry): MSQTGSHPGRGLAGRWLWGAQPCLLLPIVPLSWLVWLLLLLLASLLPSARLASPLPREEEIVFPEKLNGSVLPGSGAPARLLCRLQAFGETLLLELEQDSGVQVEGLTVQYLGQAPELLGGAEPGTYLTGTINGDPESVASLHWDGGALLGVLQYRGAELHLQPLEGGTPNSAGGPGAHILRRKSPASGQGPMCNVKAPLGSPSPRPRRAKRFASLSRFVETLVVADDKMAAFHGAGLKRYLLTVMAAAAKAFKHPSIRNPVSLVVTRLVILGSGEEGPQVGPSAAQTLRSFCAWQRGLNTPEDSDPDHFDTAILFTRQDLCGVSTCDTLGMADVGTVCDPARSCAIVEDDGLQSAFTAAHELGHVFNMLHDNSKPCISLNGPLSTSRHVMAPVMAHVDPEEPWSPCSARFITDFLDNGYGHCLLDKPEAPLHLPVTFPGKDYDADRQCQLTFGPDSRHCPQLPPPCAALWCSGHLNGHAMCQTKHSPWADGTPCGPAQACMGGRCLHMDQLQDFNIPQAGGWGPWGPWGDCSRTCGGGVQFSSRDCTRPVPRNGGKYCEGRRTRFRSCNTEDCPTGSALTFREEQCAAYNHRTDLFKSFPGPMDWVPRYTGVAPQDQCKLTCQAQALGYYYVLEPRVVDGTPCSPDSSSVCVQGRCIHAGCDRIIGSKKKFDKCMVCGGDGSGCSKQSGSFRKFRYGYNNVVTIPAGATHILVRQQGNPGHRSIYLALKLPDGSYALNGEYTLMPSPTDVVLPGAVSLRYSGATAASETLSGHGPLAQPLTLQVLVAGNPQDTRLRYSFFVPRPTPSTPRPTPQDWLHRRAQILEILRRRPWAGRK
In short: (§3)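 Isolated human enzyme with native aggrecan as substrate. Cleavage quantified using the BC-3 neoepitope antibody.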

[18] = tested on: Oryctolagus cuniculus; assay: Inhibition of cartilage damage in New Zealand white rabbit osteoarthritis model assessed as reduction of cartilage lesion on femoral condyles at 30 mg/kg, po twice daily after 5 weeks relative to control; format: functional, Condyle; parameters: scale not given: the % may be the effect or the level left
In short: as §2

[19] = biological target: Matrix metalloproteinase-9 (Homo sapiens, UniProt P14780); assay: Inhibition of MMP9
Matrix metalloproteinase-9, sequence (P14780 whole entry): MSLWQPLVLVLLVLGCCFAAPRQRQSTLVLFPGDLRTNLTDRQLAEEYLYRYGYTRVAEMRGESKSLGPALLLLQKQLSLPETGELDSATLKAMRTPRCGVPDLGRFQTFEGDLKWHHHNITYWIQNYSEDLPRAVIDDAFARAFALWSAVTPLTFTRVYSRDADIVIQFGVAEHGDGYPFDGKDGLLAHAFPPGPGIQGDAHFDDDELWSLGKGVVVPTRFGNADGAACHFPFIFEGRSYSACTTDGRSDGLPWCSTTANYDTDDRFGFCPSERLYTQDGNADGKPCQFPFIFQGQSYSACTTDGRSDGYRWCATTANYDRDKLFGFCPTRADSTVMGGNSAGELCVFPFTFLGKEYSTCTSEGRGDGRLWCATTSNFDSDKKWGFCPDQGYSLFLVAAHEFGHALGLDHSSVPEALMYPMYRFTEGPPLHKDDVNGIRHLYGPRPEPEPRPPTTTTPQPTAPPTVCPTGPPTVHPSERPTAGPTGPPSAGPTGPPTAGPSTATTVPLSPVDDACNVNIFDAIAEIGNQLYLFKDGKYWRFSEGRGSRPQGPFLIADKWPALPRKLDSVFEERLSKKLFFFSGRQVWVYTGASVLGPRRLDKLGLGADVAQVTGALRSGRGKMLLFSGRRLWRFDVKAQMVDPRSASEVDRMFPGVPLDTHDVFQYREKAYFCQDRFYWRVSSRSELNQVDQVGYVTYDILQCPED

[20] = tested on: Cartilage tissue; assay: Inhibition of IL1alpha and oncostatin M-stimulated hydroxyproline release from bovine nasal cartilage; format: functional, tissue-based; settings: Bos taurus
In short: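 Bovine nasal cartilage explants (1 × 3 mm, 9 per group) cultured 2 weeks with interleukin-1 (50 ng/ml) plus oncostatin M (50 ng/ml), with vehicle or up to 10 µM inhibitor. Medium refreshed twice weekly and pooled for hydroxyproline assay; remaining cartilage papain-digested and its hydroxyproline measured. IC50 taken from a plot of inhibition of cartilage degradation; means ± S.E.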

[21] = Plasma concentration in New Zealand white rabbit osteoarthritis model at 30 mg/kg, po twice daily after 5 weeks; format: ADME, organism-based, Oryctolagus cuniculus; parameters: dose 30 mg/kg, route oral
[22] = biological target: T4, Interstitial collagenase (Homo sapiens, UniProt P03956); assay: Inhibition of MMP1
T4 sequence (P03956 whole entry): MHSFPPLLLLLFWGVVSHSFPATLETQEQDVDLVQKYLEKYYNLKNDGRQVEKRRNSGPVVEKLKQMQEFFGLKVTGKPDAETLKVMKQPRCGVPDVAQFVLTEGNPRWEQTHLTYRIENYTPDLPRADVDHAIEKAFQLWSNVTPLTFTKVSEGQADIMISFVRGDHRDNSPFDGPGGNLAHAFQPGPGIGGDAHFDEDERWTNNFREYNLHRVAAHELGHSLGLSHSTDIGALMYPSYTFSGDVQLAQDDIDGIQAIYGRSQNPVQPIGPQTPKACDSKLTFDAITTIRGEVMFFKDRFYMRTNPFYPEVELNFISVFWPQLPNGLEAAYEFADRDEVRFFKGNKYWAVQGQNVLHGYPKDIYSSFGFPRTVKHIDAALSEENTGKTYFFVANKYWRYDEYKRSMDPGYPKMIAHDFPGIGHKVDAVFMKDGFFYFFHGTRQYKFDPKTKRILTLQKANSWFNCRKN

[23] = Solubility in phosphate buffer at pH 7.5; format: physicochemical
[24] = Solubility in phosphate buffer at pH 6.5; format: physicochemical
[25] = biological target: T5, A disintegrin and metalloproteinase with thrombospondin motifs 5 (Homo sapiens, UniProt Q9UNA0); assay: Inhibition of human ADAMTS5 assessed as cleavage of aggrecan substrate
T5 sequence (Q9UNA0 whole entry): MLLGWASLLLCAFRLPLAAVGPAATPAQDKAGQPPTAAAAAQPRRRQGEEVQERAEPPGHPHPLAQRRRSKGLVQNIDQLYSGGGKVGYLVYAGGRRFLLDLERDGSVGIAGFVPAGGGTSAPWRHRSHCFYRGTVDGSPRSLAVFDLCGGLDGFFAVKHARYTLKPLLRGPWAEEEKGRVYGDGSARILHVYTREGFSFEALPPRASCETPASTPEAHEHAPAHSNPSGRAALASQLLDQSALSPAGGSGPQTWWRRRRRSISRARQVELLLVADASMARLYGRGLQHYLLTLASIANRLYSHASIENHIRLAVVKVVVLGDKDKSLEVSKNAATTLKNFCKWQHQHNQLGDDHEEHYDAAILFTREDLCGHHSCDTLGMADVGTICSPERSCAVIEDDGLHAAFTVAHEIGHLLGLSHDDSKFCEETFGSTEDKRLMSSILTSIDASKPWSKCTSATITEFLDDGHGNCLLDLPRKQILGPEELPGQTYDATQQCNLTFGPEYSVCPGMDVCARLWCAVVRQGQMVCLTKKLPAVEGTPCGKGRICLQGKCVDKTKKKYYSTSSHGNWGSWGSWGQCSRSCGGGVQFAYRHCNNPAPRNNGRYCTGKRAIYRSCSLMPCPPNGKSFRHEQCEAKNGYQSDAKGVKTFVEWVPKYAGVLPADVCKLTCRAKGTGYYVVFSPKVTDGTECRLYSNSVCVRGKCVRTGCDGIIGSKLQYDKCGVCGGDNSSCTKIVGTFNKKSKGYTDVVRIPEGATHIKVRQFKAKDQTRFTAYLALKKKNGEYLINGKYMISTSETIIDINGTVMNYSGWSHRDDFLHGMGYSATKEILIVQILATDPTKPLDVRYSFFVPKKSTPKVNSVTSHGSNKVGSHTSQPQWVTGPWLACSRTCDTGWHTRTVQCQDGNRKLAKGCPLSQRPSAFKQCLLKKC
In short: as §3

Row | Compound | IC50 [2] [µM] | IC50 [3] [µM] | IC50 [4] [µM] | IC50 [5] [µM] | IC50 [6] [µM] | IC50 [11] [µM] | IC50 [13] [µM] | IC50 [19] [µM] | IC50 [22] [µM] | Activity [10] | AUC at 336 h [12] [µg·h/mL] | also measured
1 | Collagenase 3 (Homo sapiens) (from UniProt P45452) |  |  |  |  |  |  |  |  |  |  |  | Km [7]: 48 µM
2 | CC(C)[C@@H](NS(=O)(=O)c1ccc(-c2ccc(Br)cc2)cc1)C(=O)NO |  |  |  |  |  |  |  |  |  | Toxic | 94 | 

Further lines, with some results ahead:

Row | IC50 [2] [µM] | IC50 [3] [µM] | IC50 [4] [µM] | IC50 [5] [µM] | IC50 [6] [µM] | IC50 [11] [µM] | IC50 [13] [µM] | IC50 [19] [µM] | IC50 [22] [µM] | Compound | Activity [10] | AUC at 336 h [12] [µg·h/mL] | also measured
3 | 0.0051 | 0.007 | 0.0034 | 0.033 | 0.0047 |  |  |  |  | CNC(=O)[C@H](Cc1c[nH]c2ccccc12)NC(=O)[C@@H](CC(=O)NO)CC(C)C [ILOMASTAT] |  |  | IC50 [1]: 0.0052 µM
4 | > 100 | > 30 | > 30 | > 30 | > 30 | > 100 | > 30 | > 100 | > 30 | Cn1c(=O)n(Cc2ccc(C(=O)O)cc2)c(=O)c2cc(C#CCc3ccccc3)ccc21 | Non-toxic | 30 | AUC at 24 h [8]: 6 µg·h/mL; Activity [9]: 68%; AUC at 24 h [14]: 1010 µg·h/mL; solubility [15]: 20 µM (≈ 8.49 µg/mL); Activity [16]: Active; IC50 [17]: > 25 µM; Activity [18]: 51%; IC50 [20]: 1.3 µM; AUC at 840 h [21]: 200 µg·h/mL; solubility [23]: < 3 µM; solubility [24]: < 3 µM; IC50 [25]: > 25 µM
5 | > 100 | > 100 | > 100 | > 100 | > 100 | > 100 | > 100 | > 100 | > 100 | O=C(OCc1ccccc1)c1cn2c(=O)n(Cc3ccccc3)c(=O)cc2s1 |  |  | 
